Assay results of several laboratories.
Protocols differ between the studies behind these lines.
Dihydrofolate reductase: Dihydrofolate reductase (Mycobacterium avium, UniProt O30463)
Ephx2: Bifunctional epoxide hydrolase 2 (Ephx2, Rattus norvegicus, UniProt P80299)

CCCOc1nc(N)nc(N)c1OCCCOc1ccccc1CCC(=O)O
IC50 (Dihydrofolate reductase; enzyme activity; inhibitor): > 5000 nM

O=C(Nc1ccc(-c2ccnc3ccccc23)cc1)C1CCN(S(=O)(=O)c2ccccc2Cl)CC1
IC50 (Ephx2; enzyme activity; inhibitor; fluorescence): 0.7 nM

Nc1nc(N)c(OCCCOc2ccccc2CCC(=O)O)c(-c2ccc(C(F)(F)F)cc2)n1
IC50 (Dihydrofolate reductase; enzyme activity; inhibitor): 67 nM

O=C(C=Cc1ccccc1)Nc1cc(-c2ccnc(N3CCC(O)CC3)c2)ccn1
Kd (Estrogen receptor (ESR1, Homo sapiens, UniProt P03372); binding; SPR): 1280 nM

CN1Cc2c(N)cccc2C(=O)N1C1CCC(=O)NC1=O (stereo not shown)
DC50 (Cereblon/Ikaros (Homo sapiens, UniProt Q13422+Q96SW2); protein level; degrader; luciferase): 67.2 nM

CC[C@H](NC(=O)[C@H](CS(=O)(=O)CC1CC1)N[C@@H](c1ccc(F)cc1)C(F)(F)F)C(=O)C(=O)NC1CC1
IC50 (Dipeptidyl peptidase 1 (Ctsc, Mus musculus, UniProt P97821); enzyme activity; inhibitor; fluorescence): 18000 nM

O=C(Nc1ccc(-c2ccc3cccnc3c2)cc1)C1CCN(S(=O)(=O)c2ccccc2Cl)CC1
IC50 (Ephx2; enzyme activity; inhibitor; fluorescence): 8.1 nM

O=C1CC[C@H](N2Cc3cc(N4CCN(CC5CCN(c6ccc([C@@H]7c8ccc(O)cc8CC[C@@H]7c7ccccc7)cc6)CC5)CC4)ccc3C2=O)C(=O)N1
IC50 (Glucocorticoid receptor (NR3C1, Homo sapiens, UniProt P04150); ligand displacement; radioligand): 83 nM

Cc1cc([C@@H](C)Nc2ccccc2C(=O)O)c2nc(N3CCC(F)(F)CC3)c(C#N)c(=O)n2c1
IC50 (Phosphatidylinositol 3-kinase catalytic subunit type 3 (PIK3C3, Homo sapiens, UniProt Q8NEB9); enzyme activity; inhibitor; ADP detection): > 10000 nM

O=c1cc(-c2ccc(O)cc2)oc2c([C@@H]3OC[C@H](O)[C@H](O)[C@H]3O)c(O)c([C@@H]3O[C@H](CO)[C@@H](O)[C@H](O)[C@H]3O)c(O)c12
IC50 (Calcium/calmodulin-dependent protein kinase type II subunit beta (CAMK2B, Homo sapiens, UniProt Q13554); enzyme activity; inhibitor): 157000 nM
